Reference: ChEMBL document CHEMBL1146142, “Synthesis of miltirone analogues as inhibitors of Cdc25 phosphatases” (Bioorg Med Chem Lett, 2006)

Experiments:
[1] = target: T1, M-phase inducer phosphatase 1 (Homo sapiens, UniProt P30304); assay: Inhibitory activity against human Cdc25A phosphatase
T1 sequence (P30304 whole entry): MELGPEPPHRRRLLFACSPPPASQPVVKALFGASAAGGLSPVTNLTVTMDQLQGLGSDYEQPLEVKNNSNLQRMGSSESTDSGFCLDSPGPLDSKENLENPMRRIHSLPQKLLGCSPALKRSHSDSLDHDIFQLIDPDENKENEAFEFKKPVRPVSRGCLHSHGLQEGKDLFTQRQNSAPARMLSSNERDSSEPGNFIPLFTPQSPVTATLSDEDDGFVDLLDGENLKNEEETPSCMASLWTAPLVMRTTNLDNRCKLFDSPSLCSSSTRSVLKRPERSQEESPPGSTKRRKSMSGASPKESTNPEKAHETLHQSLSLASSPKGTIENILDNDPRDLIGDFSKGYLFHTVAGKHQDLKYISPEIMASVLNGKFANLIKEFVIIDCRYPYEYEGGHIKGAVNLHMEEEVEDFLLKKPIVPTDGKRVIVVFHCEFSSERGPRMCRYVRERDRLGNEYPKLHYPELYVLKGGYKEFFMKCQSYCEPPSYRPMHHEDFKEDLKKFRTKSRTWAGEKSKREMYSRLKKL

[2] = target: T2, Tyrosine-protein phosphatase non-receptor type 1 (Homo sapiens, UniProt P18031); assay: Inhibitory activity against human PTP1B
T2 sequence (P18031 whole entry): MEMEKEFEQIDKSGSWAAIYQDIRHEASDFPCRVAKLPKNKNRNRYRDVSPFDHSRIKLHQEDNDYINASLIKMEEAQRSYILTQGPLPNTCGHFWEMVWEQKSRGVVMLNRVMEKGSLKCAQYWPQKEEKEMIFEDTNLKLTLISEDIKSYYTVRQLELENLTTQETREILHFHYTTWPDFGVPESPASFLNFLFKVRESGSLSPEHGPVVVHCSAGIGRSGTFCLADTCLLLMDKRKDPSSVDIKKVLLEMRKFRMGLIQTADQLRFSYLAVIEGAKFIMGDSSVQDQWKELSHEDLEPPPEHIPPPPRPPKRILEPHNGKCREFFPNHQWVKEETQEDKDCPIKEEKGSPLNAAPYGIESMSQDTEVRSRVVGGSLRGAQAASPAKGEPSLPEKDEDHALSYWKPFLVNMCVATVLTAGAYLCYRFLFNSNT
Summary of the method: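 GST–PTP1B (30–40 nM) in 50 mM MOPs pH 6.5 with 2 mM DTT, 1 mM EDTA and 2% DMSO. Substrate was 2 mM pNPP.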

HCT-116 = assay: Cytotoxicity against HCT116 cell line; assay type: functional, cell-based; settings: Homo sapiens
Summary of the method: (§1)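 Tumor cells trypsinized and seeded at 3000 cells/well; after attachment, exposed to a range of compound concentrations for 72 h. MTT (5 mg/mL) was added and incubated 3 h, then medium was removed and formazan dissolved in DMSO. Absorbance read at 550 nm with […] reference.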

[3] = target: T3, M-phase inducer phosphatase 2 (Homo sapiens, UniProt P30305); assay: Inhibitory activity against human Cdc25B phosphatase
T3 sequence (P30305 whole entry): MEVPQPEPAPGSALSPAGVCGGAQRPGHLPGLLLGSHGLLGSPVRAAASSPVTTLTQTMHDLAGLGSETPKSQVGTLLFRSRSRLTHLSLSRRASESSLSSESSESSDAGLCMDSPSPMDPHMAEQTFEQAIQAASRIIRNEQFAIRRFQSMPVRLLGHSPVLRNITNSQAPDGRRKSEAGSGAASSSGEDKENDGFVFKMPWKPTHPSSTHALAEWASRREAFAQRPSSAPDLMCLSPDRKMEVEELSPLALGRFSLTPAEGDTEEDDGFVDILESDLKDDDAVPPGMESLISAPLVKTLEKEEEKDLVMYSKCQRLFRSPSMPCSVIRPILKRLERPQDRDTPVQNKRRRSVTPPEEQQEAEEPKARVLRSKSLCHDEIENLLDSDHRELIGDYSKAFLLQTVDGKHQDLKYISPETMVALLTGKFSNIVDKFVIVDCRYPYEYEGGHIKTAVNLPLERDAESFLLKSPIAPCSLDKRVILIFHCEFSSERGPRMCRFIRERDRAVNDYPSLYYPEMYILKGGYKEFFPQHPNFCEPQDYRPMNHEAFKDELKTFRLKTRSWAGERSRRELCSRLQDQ

A549 = assay: Cytotoxicity against A549 cell line; assay type: functional, cell-based; settings: Homo sapiens; summary of the method: as §1

| IC50 ([1]; read-out: IC50) | IC50 ([2]; read-out: IC50) | IC50 ([3]; read-out: IC50) | IC50 [2] | IC50 [3] | IC50 [1] | SMILES | IC50 (HCT-116) | IC50 (A549) |
| --- | --- | --- | --- | --- | --- | --- | --- | --- |
| 6.87 µM | 19.1 µM | 5.33 µM | – | – | – | CC(C)C1=C(Nc2ccc([N+](=O)[O-])cc2)c2ccccc2C(=O)C1=O | 2.39 µM | 6.59 µM |
| 5.43 µM | 7.57 µM | 3.63 µM | – | – | – | CC(C)C1=C(Sc2ccc(Br)cc2)c2ccccc2C(=O)C1=O | 5.85 µM | 5.93 µM |
| 7.06 µM | 19.6 µM | 4.53 µM | – | – | – | Cc1ccc(NC2=C(C(C)C)C(=O)C(=O)c3ccccc32)cc1 | 6.16 µM | 8.2 µM |
| 10.9 µM | – | 8.71 µM | Not Active | – | – | CC(C)C1=C(Nc2ccccc2)c2ccccc2C(=O)C1=O | 8.22 µM | 25 µM |
| 4.9 µM | – | 4.63 µM | Not Active | – | – | COc1ccc(NC2=C(C(C)C)C(=O)C(=O)c3ccccc32)cc1 | 4.04 µM | 87 µM |
| 12.8 µM | 7.22 µM | 7.55 µM | – | – | – | CC(C)C1=C(Sc2ccc(F)cc2)c2ccccc2C(=O)C1=O | 20.8 µM | 20.4 µM |
| 21.9 µM | 7.63 µM | 13.8 µM | – | – | – | CC(=O)Nc1ccc(SC2=C(C(C)C)C(=O)C(=O)c3ccccc32)cc1 | 6.32 µM | 7.36 µM |

Continued, compound first:

| SMILES | IC50 ([1]; read-out: IC50) | IC50 ([2]; read-out: IC50) | IC50 ([3]; read-out: IC50) | IC50 [2] | IC50 [3] | IC50 [1] | IC50 (HCT-116) | IC50 (A549) |
| --- | --- | --- | --- | --- | --- | --- | --- | --- |
| CC(C)C1=C(Sc2ccccc2)c2ccccc2C(=O)C1=O | 5.86 µM | 13.7 µM | 10.9 µM | – | – | – | 8.03 µM | 7.59 µM |
| CC(C)C1=C(c2ccccc2)c2ccccc2C(=O)C1=O | 7.83 µM | – | 3.23 µM | Not Active | – | – | 29.6 µM | 24.7 µM |
| Cc1ccc(NC2=C(C(C)C)C(=O)C(=O)c3c2ccc2c3CCCC2(C)C)cc1 | 27.6 µM | – | 7.54 µM | Not Active | – | – | 24.9 µM | 4.25 µM |
| CC(C)C1=Cc2ccc3c(c2C(=O)C1=O)CCCC3(C)C [MILTIRONE] | > 70.8 µM | – | – | Not Active | Not Active | – | 12.4 µM | 24.6 µM |
| CC(C)C1=C(Sc2ccc(F)cc2)c2ccc3c(c2C(=O)C1=O)CCCC3(C)C | 22.1 µM | 4.55 µM | 2.58 µM | – | – | – | 5.71 µM | 1.25 µM |
| CC(C)C1=C(c2ccccc2)c2ccc3c(c2C(=O)C1=O)CCCC3(C)C | 3.96 µM | 4.11 µM | 3.16 µM | – | – | – | 6.28 µM | 6.24 µM |
| CC(C)C1=C(Sc2ccccc2)c2ccc3c(c2C(=O)C1=O)CCCC3(C)C | 3.97 µM | 10.4 µM | 5.07 µM | – | – | – | 5.75 µM | 26.6 µM |
| COc1ccc(NC2=C(C(C)C)C(=O)C(=O)c3c2ccc2c3CCCC2(C)C)cc1 | 11.8 µM | – | 4.09 µM | Not Active | – | – | 5.51 µM | 9.19 µM |
| CC(=O)Nc1ccc(SC2=C(C(C)C)C(=O)C(=O)c3c2ccc2c3CCCC2(C)C)cc1 | 5.96 µM | 9.05 µM | 4.85 µM | – | – | – | 5.18 µM | 15.4 µM |
| CC(C)C1=Cc2ccccc2C(=O)C1=O | 11.2 µM | – | 24.1 µM | Not Active | – | – | 4 µM | 4.14 µM |
| CC(C)C1=C(Nc2ccc([N+](=O)[O-])cc2)c2ccc3c(c2C(=O)C1=O)CCCC3(C)C | – | – | – | Not Active | Not Active | Not Active | 7.1 µM | 5.34 µM |
| CC(C)C1=C(Sc2ccc(Br)cc2)c2ccc3c(c2C(=O)C1=O)CCCC3(C)C | 20.3 µM | 7.19 µM | 3.78 µM | – | – | – | 4.94 µM | 5.07 µM |
| CC(C)C1=C(Nc2ccccc2)c2ccc3c(c2C(=O)C1=O)CCCC3(C)C | 8.81 µM | 27.2 µM | 3.99 µM | – | – | – | 6.25 µM | 19.1 µM |
